Reference: paper PMC10512781 (Journal of medicinal chemistry, 2022)
pIC50: −log10 of the molar value. “Also recorded” adds a separate entry of the source. Where two headings read alike, the source gives them in different places.

Key:
[1] = tested on: human pancreatic cancer cell lines; details: at 300 μM; cited from earlier work
CHO cells = details: at 1 mM; cited from earlier work
CHO-K1 cells [2] = assay: Cytotoxicity assay; assay type: cell-based, Chinese hamster; details: CHO-K1, 384-well; maximum tolerated concentration (≥90% relative growth)
CHO-K1 cells [3] = assay: 48 h growth inhibition by assay reagents; assay type: cell-based, Chinese hamster; details: read-out: 48 h CHO-K1 IC50; CHO-K1, 48 h
[4] = tested on: polyamine import in L3.6pl cells; assay: Radiolabeled spermidine; assay type: cell-based, human; details: for basal 3H-Spd uptake: 24 h treatment prior to 3H-Spd for 15 min; for 3H-Spd import in combination with DFMO vs DFMO-only: 72 h with DFMO + compound prior to 3H-Spd for 15 min
Outline: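 L3.6pl cells pretreated 24 h with test compound, then exposed to 3H-spermidine for 15 min. Radioactive counts normalised to lysate protein measured by BCA assay. Triplicate conditions; reported as pmol 3H-Spd/μg protein ± standard deviation.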

[5] = tested on: p21 protein in L3.6pl cells; assay: Western blot, p21 protein level; assay type: cell-based, human; details: 24 h
Outline: (§1)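 L3.6pl cells (400,000 in 2 mL RPMI 1640, 10% FBS, 1% antibiotic–antimycotic) held overnight at 37 °C, 5% CO2, then treated 24 h with test compound or DMSO. Lysed in RIPA with protease and phosphatase inhibitors. Membranes blocked in 5% skim milk/PBST for 1 h, primary antibody overnight at 4 °C (c-Myc 1:1000, FUBP1 1:1000, p21 1:100, GAPDH 1:40,000), secondary 1 h, chemiluminescence on X-ray film. Repeated at least three times.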

[6] = target: T1, GST-FUBP1 (KH3-KH4) binding to FUSE oligo (Oligo-KH4) (Homo sapiens, UniProt Q96AE4); assay: Gel shift assay; details: 30 and 60 μM vs DMSO control
T1 sequence (Q96AE4 278-447 limits assumed): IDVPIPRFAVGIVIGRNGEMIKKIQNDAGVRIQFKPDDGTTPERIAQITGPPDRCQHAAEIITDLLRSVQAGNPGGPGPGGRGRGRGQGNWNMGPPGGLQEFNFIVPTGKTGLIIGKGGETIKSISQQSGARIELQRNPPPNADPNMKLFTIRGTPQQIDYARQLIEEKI

[7] = tested on: c-Myc mRNA in L3.6pl cells; assay: qRT-PCR, c-Myc mRNA; assay type: cell-based, human; details: 24 h, qRT-PCR vs matched vehicle control
Outline: (§2)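 For qRT-PCR, L3.6pl cells (400,000) in RPMI 1640 with 10% FBS and 1% antibiotic–antimycotic were seeded in 6-well dishes and held overnight at 37 °C, 5% CO2. Next day they were treated with test compound or DMSO vehicle at 37 °C, then mRNA was measured by quantitative real-time PCR.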

[8] = tested on: FUBP1 protein in L3.6pl cells; assay: Western blot, FUBP1 protein level; assay type: cell-based, human; details: 24 h
Outline: as §1

[9] = target: T2, FUBP1 binding to the FUSE c-myc promoter region in L3.6pl cells (Homo sapiens, UniProt Q96AE4); assay: Chromatin immunoprecipitation; assay type: cell-based; details: 60 μM, 24 h, vs untreated
T2 sequence (Q96AE4 1-644): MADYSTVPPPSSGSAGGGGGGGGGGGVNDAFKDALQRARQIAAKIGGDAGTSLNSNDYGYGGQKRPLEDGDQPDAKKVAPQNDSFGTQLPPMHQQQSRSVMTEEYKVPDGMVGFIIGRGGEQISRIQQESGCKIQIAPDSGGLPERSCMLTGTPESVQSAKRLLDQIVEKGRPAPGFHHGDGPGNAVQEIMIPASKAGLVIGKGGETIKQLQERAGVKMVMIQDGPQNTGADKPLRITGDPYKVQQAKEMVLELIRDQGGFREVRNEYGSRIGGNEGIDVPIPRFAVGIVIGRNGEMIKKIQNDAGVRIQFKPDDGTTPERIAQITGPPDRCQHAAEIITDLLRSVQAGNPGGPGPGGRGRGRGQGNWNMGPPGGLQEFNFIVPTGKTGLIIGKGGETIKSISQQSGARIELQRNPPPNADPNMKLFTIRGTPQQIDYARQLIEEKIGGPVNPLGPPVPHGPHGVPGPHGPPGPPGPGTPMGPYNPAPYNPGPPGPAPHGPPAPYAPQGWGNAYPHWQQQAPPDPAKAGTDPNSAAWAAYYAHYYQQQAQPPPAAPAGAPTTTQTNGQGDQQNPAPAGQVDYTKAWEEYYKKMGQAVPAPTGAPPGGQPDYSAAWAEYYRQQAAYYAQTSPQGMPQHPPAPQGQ
Outline: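 L3.6pl cells seeded at 300,000 cells/mL in RPMI 1640 with 10% FBS and 1% antibiotic–antimycotic, then held overnight at 37 °C, 5% CO2. Treated 24 h with test compound (60 μM) or 0.6% DMSO, then fixed in 1% formalin for 10 min. Sonicated chromatin (20–25 μg) was precleared and immunoprecipitated overnight at 4 °C with FUBP1 antibody, with H4Ac and rabbit IgG controls. Samples were de-crosslinked overnight at 65 °C, and FUSE c-Myc DNA measured by q-PCR. Mean fold change ± S.E.M., n = 2.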

[10] = tested on: c-Myc protein in L3.6pl cells; assay: Western blot, c-Myc protein level; assay type: cell-based, human; details: 24 h
Outline: as §1

[11] = tested on: native polyamine levels in L3.6pl cells; assay: Intracellular polyamine quantitation by HPLC; assay type: cell-based, human; details: 60 μM, 24 h, vs vehicle (0.6% DMSO)
Outline: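 Polyamines measured by HPLC. L3.6pl cells seeded at 100,000 cells/mL in RPMI 1640 with 250 μM aminoguanidine and held overnight at 37 °C, 5% CO2. Next day treated with test compound (60 μM) or 0.6% DMSO vehicle for 24 h at 37 °C, then intracellular native polyamines quantified.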

p21 mRNA in L3.6pl cells = assay: qRT-PCR, p21 mRNA; assay type: cell-based, human; details: 24 h, qRT-PCR vs matched vehicle control
Outline: as §2

[12] = tested on: L3.6pl pancreatic cancer cells; details: DFMO 8 mM, 48 h, cited from earlier work
FUBP1 = details: NMR study; cited from earlier work

For `N=C(N)NN` [AG, aminoguanidine], the toxicity [1] is listed as “not toxic” and the toxicity (CHO cells) is listed as “not toxic”.
For `COc1ccccc1C(=O)Nc1ccc(N2CCN(Cc3ccccn3)CC2)cc1C(=O)O` [Compound 54, 2-(2-Methoxybenzamido)-5-(4-(pyridin-2-ylmethyl)piperazin-1-yl)benzoic Acid], the “Cytotoxicity MTC” value (CHO-K1 cells [2]) was over 40 µM.
`NCCCCNCCCCNCc1c2ccccc2cc2ccccc12` [Ant44, N^1-(9-anthracenylmethyl)-homospermidine] gave a pIC50 (CHO-K1 cells [3]) of 5.70.
With `CNCCCCNCCCCNCc1cc(CNCCCCNCCCCNC)cc(CNCCCCNCCCCNC)c1.Cl.Cl.Cl.Cl.Cl.Cl.Cl.Cl.Cl` [Compound 5] the “basal 3H-Spd uptake” value [4] was “blocked significant spermidine uptake” and the “3H-Spd import in combination with DFMO vs DFMO-only” value [4] was “statistically significant reduction in ^3H-Spd import”.
In the case of `COc1ccc(C(=O)Nc2ccc(N3CCN(c4cc(Cl)ccc4C)CC3)cc2C(=O)O)cc1` [Compound 9, 5-[4-(5-Chloro-2-methyl-phenyl)-piperazin-1-yl]-2-(4-methoxybenzoylamino)-benzoic Acid], the p21 protein expression [5] was “increased p21 protein expression in a dose-dependent manner; also recorded: superior in terms of inducing p21”, the “FUBP1 (KH3-KH4)-FUSE DNA bound complex” value [6] was “dose-dependent decrease” and the “c-Myc mRNA level” value [7] was “significantly decreased for c-Myc”. For the same compound, the FUBP1 protein levels [8] was “did not affect FUBP1 protein levels”, the “FUSE c-Myc DNA pulled down with FUBP1 antibody” value [9] was “reduced levels of c-Myc FUSE DNA” and the c-Myc protein expression [10] was “reduced c-Myc protein expression”. The “basal 3H-Spd uptake” value [4] was “did not block the uptake of ^3H-Spd”, the “3H-Spd import in combination with DFMO vs DFMO-only” value [4] was “did not significantly inhibit ^3H-Spd import” and the intracellular polyamine levels [11] was “significantly lower polyamine levels”. The “p21 mRNA level” value (p21 mRNA in L3.6pl cells) was “increased for p21”.
In the case of `NCCC[C@](N)(C(=O)O)C(F)F` [DFMO, difluoromethylornithine], the “relative growth (compared to an untreated control)” value ([12]; with rescuing spermidine 1 μM) is given as 103%, the intracellular putrescine ([12]; with spermidine 1 μM) is given as “no detectable intracellular putrescine” and the intracellular spermidine ([12]; with spermidine 1 μM) is given as 6.4 nmol/mg protein. For the same compound, the intracellular spermine ([12]; with spermidine 1 μM) was 17.4 nmol spermine/mg protein, the intracellular putrescine [12] was “no detectable intracellular putrescine” and the intracellular spermidine [12] was 2.1 nmol/mg protein. For the same compound, the intracellular spermine [12] was 18.6 nmol spermine/mg protein and the “relative growth (compared to an untreated control)” value [12] was 64%.
In the case of `Nc1ccccc1C(=O)O` [anthranilic acid], the “binding to FUBP1” value (FUBP1) is listed as “very low affinity”.
For `COc1ccccc1C(=O)Nc1ccc(N2CCC(Oc3ccccc3)CC2)cc1C(=O)O` [Compound 63, 2-(2-Methoxybenzamido)-5-(4-phenoxypiperidin-1-yl)benzoic Acid], the p21 protein expression [5] was “increased p21 protein levels” and the c-Myc protein expression [10] was “reduced c-Myc”.
